TRPN1 ag = activates the zebrafish TRPN1 channel | HEK293 zebrafish TRPN1-YFP, Fluo-8 calcium fluorescence; 100% = response to 87 µM carbachol | activation, % at 3 µM | hit rate 0.18% among 220,000;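 active = activation above its plate's cutoff, the mean activation of test wells on that plate plus 3 SD, cut at about 19% in these data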;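 note: 0% = DMSO alone and 100% = 87 µM carbachol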
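Control set: carbachol 87 µM as high control, DMSO as low control; system: HEK293 stable line with zebrafish TRPN1-YFP; read-out: % activation versus carbachol response; detection: intracellular calcium fluorescence with Fluo-8; doses: single test compound dose, 3 µM nominal, 0.3% DMSO; schedule: dye 1 h 37 °C plus 30 min RT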
TRPML3 ag = human mucolipin-3 channel agonism. Q8TDD5. HEK293 TRPML3-YFP, Fluo-8 calcium fluorescence; 100% = the carbachol control signal. activation, % at 3 µM. hit rate 0.29% among 220,000. AID 1448;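 active = activation above its plate's cutoff, the mean activation of the plate's test wells plus 3 SD, cut at about 12% in these data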;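 note: 0% = DMSO only wells and 100% = carbachol wells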
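Test system: HEK293 cells stably carrying human TRPML3-YFP; Doses: single dose, 3 µM final nominal compound, 0.3% DMSO final; Schedule: dye loading 1 h 37 °C then 30 min ambient, 125 s read; Technique: Fluo-8 calcium fluorescence; Benchmarks: high control carbachol 87 µM, low control DMSO.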
V1R ag counter = counter-screen for oxytocin receptor agonists: human V1a receptor agonists | CHO-V1R cells, Fluo-8 calcium fluorescence, agonist mode; 0% DMSO, 100% 3 nM vasopressin | hit rate 0.25% among 320,000 | activation, % at 3 µM | P37288;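 active = activation above the mean activation of all tested compounds plus 3 SD, per screening run, cut at about 20% in these data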;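 note: signal is peak over basal fluorescence ratio across a 100 second FLIPR read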
Target sequence (P37288 whole entry, looked up): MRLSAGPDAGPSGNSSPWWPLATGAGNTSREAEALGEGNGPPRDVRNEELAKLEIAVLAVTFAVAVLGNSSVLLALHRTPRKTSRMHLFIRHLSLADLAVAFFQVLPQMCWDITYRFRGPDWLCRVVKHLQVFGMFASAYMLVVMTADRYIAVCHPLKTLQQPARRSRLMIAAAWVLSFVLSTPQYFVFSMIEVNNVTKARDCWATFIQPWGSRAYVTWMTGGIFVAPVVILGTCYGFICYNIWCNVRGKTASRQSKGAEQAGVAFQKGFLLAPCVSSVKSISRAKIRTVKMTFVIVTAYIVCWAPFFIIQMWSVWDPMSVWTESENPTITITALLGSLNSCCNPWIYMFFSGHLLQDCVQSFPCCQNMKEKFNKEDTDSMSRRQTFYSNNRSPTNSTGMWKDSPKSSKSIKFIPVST
OXTR ag = activates the human oxytocin receptor. CHO-OTR cells, Fluo-8 calcium fluorescence; normalized: DMSO 0%, oxytocin 100%. AID 2435. activation, % at 3 µM. hit rate 0.32% among 320,000;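 active = activation above the mean of all tested compounds plus 3 SD, cutoff set per screening run, cut at about 20% in these data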;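 note: peak over basal fluorescence ratio from a 100 s FLIPR kinetic read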
OXTR potentiator = potentiators of human oxytocin receptor; activation, % at 3 µM; hit rate 0.061% among 320,000; P30559; CHO-OTR cells, Fluo-8 calcium fluorescence, potentiator mode; 0% = oxytocin EC15, 100% = EC100; AID 2445;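 active = activation above that plate's cutoff, the mean activation of tested compounds plus 3 SD, cut at about 6.6% in these data, passing the limit was not always enough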;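 note: 100% uses oxytocin at 75 nM as the full agonist control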
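assay system = CHO-OTR cells, human receptor | schedule = compound 6 min at room temperature before oxytocin, 100 s read | detection = Fluo-8 intracellular calcium fluorescence, ex 470-495, em 515-575 nm | evaluation = normalized max/min fluorescence ratio, % activation | control set = EC15 oxytocin alone as 0%, 75 nM oxytocin (EC100) as 100%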
Starred values were filed as active, the others as inactive; · = no result given. Most compounds without a hit are left out; they make up all but 0.59% or so of the library.

SMILES | TRPN1 ag | TRPML3 ag | V1R ag counter | OXTR ag | OXTR potentiator
Cc1ccc(/C(N)=N/OC(=O)C(C)c2ccc([N+](=O)[O-])cc2)cc1 (centres undefined) | · | · | 0 | 1 | -8
Cc1ccccc1C(=O)NNC(=S)NC(=O)c1ccccc1 | 9 | 8 | 40* | 53* | -9
Nc1nc2c(nc(SCc3ccccc3Br)n2C2OC(CO)C(O)C2O)c(=O)[nH]1 (centres undefined) | -1 | 0 | -1 | -1 | -5
O=C1/C(=C\c2cccc([N+](=O)[O-])c2O)SC(=S)N1Cc1ccccc1 | · | · | 7 | 2 | -18
CCCCNc1ccc2c3c(cccc13)C(=O)N(CCCC)C2=O | 283* | 154* | · | · | ·
Cc1[nH]nc2c1C(c1ccco1)C(C#N)=C(N)O2 (centres undefined) | -1 | 1 | 1 | 1 | 0
COc1ccc(Cc2nnc(NC(=O)Nc3ccc(C)cc3)s2)cc1OC | · | · | 1 | -1 | -7
COC(=O)c1cccc(NC(=O)Nc2ccc(Cl)c(Cl)c2)c1 | 20* | 7 | 11 | 17 | -13
CCOC(=O)c1nn(-c2ccccc2)c2nnc(Cc3ccc(C)cc3)c(=O)n12 | 0 | 0 | 0 | -3 | 12*
CCOc1ccc(C(=O)NNC(=O)CN2C(=O)C3CC=CCC3C2=O)cc1OC (centres undefined) | · | · | -1 | 1 | 1
N#CCCn1nc(-c2ccccc2)cc1Nc1ccccc1NC(=O)C(F)(F)F | 0 | 2 | 13 | 3 | -8
COCCn1c(SCC(=O)NCC2CCCO2)nc2c([nH]c3ccccc32)c1=O (centres undefined) | · | · | -1 | -1 | 1
Cc1ccc(CSC(Nc2ccc(F)cc2)=C(C#N)C#N)cc1 | 25* | 15* | 9 | 9 | -6
CCCOc1ccc(C(=O)NNC(=S)NC(=O)c2cccs2)cc1 | · | · | 85* | 79* | -12
CCOC(=O)C1CN(S(=O)(=O)c2ccccc2)CCN1S(=O)(=O)c1ccccc1 (centres undefined) | 0 | 2 | 0 | -1 | -6
CCN(CC)c1ccc2cc(-c3nnc(-c4ccncc4)o3)c(=O)oc2c1 | 47* | 27* | · | · | ·
Cn1c(=O)c(NCCc2ccccc2)c2c3c(cccc31)C(=O)c1ccccc1-2 | 126* | 83* | 279* | 213* | -17
Cc1ccc(C)c(N/C(N)=N/c2nc(C)cc(C)n2)c1 | 36* | 21* | 26* | 21* | -18
CCCc1ccc(Oc2cc(NN3CCCCC3)c([N+](=O)[O-])cc2[N+](=O)[O-])cc1 | · | · | 0 | -1 | -5
CC(C)Cc1ccc(C(C)C(=O)Nc2nccs2)cc1 (centres undefined) | 12 | 11 | 29* | 32* | -14
Cc1cc(C)nc(/N=C(\N)Nc2ccc(SC(F)F)cc2)n1 | 36* | 17* | 28* | 32* | -10
Cc1ccc(NC(=O)c2ccccc2NS(=O)(=O)c2ccc(Cl)s2)cc1 | 27* | 13* | 9 | 15 | -12
CN1CCN(c2ccc(S(=O)(=O)N3CCCCC3)cc2NC(=O)Cc2ccc(Cl)cc2)CC1 | 4 | 1 | 26* | 21* | -14
CCCCN(CC)CCCNC(=O)c1ccc(CS(=O)(=O)c2ccccc2C)o1 | · | · | 1 | 0 | -7
CCOc1ccc(S(=O)(=O)Nc2ccc(C(=O)N3CC(C)OC(C)C3)cc2)cc1 (centres undefined) | · | · | 27* | 34* | -18
SMILES | TRPN1 ag | TRPML3 ag | V1R ag counter | OXTR ag | OXTR potentiator
COc1ccc(C(=O)NC(=S)NNC(=O)[C@H]2C[C@@H]2c2ccccc2)cc1OC | 5 | 7 | 3 | 3 | -12
CN1C(=O)/C(=C/c2cc(C(C)(C)C)c(O)c(C(C)(C)C)c2)NC1=S | -1 | 0 | 0 | -1 | -9
CC[n+]1c(/C=C2\Sc3ccccc3N2C)ccc2cccc(C)c21 | 42* | 18* | · | · | ·
Clc1ncccc1-c1nc2ccccc2s1 | -2 | 0 | -2 | -2 | 4
CCOC(=O)c1c(NC(=O)COC(=O)CCOc2ccccc2C)sc(C(=O)NC)c1C | · | · | 2 | -2 | -5
COCCOC1CCN(C(=O)C2CCC(=O)N(CCc3ccccc3)C2)CC1 (centres undefined) | · | · | 0 | 1 | 3
CCOc1ccc(-c2c(C(=O)N/N=C/c3ccc(OC(C)C)cc3)nnn2-c2nonc2N)cc1 | 2 | 1 | 23* | 21* | 8
COc1cccc(C2CC3(CC(C)(C)NC(=S)N3)Oc3cc(O)ccc32)c1 (centres undefined) | 0 | 0 | 0 | -1 | -7
CN(C)CCOc1ccc(C(C)(C)c2ccccc2)cc1 | 3 | 1 | 0 | 2 | 0
CCOc1cccc(-c2c(C(=O)N/N=C/c3ccsc3)nnn2-c2nonc2N)c1 | · | · | 24* | 25* | -7
Cc1cc(C)c2c(=O)n(CC(=O)NC3CCCC3)sc2n1 | 0 | 1 | 4 | 4 | -2
CC1=C(C)/C(=N\OS(=O)(=O)c2ccccc2)C=CC1=O | 2 | 16* | 14 | 19 | -21
O=C1c2cccc3c(O)ccc(c23)C(=O)N1Cc1ccccc1 | 146* | 120* | 345* | 302* | -22
Cc1cc(C)c2c(N)c(C(=O)Nc3nccs3)sc2n1 | 0 | 0 | 0 | -1 | 4
O=S(=O)(Nc1ccc(F)cc1)c1ccc(S(=O)(=O)N2CCOCC2)cc1 | · | · | 22* | 27* | -12
Cc1cc(C(=O)NC2CCCc3c2cnn3-c2cccc(C)c2C)n(C)n1 (centres undefined) | · | · | 12 | 11 | -16
COc1ccc(Nc2sc(C(=O)c3ccc(Cl)cc3)c(N)c2C(=O)Nc2ccccc2OC)cc1 | 12 | 11 | 40* | 47* | -26
Cc1nn(C)c(C)c1N1C(=O)c2cccc3c(N)ccc(c23)C1=O | 131* | 93* | 128* | 108* | -12
COC(=O)c1ccc(NS(=O)(=O)c2ccc(S(=O)(=O)N3CCOCC3)cc2)cc1 | · | · | 2 | 2 | -10
O=C1C=C(O)CC(c2ccc(Cl)c(Cl)c2)C1 (centres undefined) | 1 | 1 | 0 | 1 | -12
COc1ccc(S(=O)(=O)N2CCN(C(=O)CN3C(=O)NC(C)(c4ccc5ccccc5c4)C3=O)CC2)cc1 (centres undefined) | · | · | 1 | 1 | -3
Cc1c(NC(=O)Nc2cccc(Cl)c2Cl)c(=O)n(-c2ccccc2)n1C | · | · | -1 | -1 | 1
O=C(N/N=C/c1c(O)ccc2ccccc12)c1ccc(Br)o1 | · | · | 22* | 20* | -17
Cc1cccc(C)c1NC(=O)C(=O)NCCOc1ccc(Cl)cc1 | 4 | 1 | 19 | 22* | -22
CCCSc1nc(C)cc(C)c1S(=O)(=O)c1ccccc1C | -1 | 4 | 1 | -1 | -17
Cn1c(=O)c(NCCO)c2c3c(cccc31)C(=O)c1ccccc1-2 | 454* | 282* | 569* | 522* | -22
O=C(NC1CCCCC1)N1CCCc2ccccc21 | -2 | 0 | -1 | -2 | -1

Screens from PubChem.
